Entries after “also recorded” stand apart in the source; their conditions may differ. Read-outs that look alike come from different tables or passages of the source.
How the values were obtained:
[1] = assay type: in vivo, human (healthy Chinese subjects); conditions: for CL renal: plasma and urine, CLR
[2] = cited from earlier work
[3] = system: CYP3A4; conditions: minor contribution from other CYP enzymes; cited from earlier work
[4] = system: breast cancer resistance protein; conditions: cited from earlier work
[5] = system: P-glycoprotein; conditions: cited from earlier work
[6] = assay type: in vivo, human (healthy Chinese subjects)
Summary of the method: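 Dosing was 10 mg once on day 1, then 10 mg twice daily for 6 d, ending with the morning dose on day 9. Subjects were confined to the facility throughout and monitored for adverse events, with physical examinations, vital signs, ECGs and clinical laboratory tests.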

[7] = molecular target: bovine factor Xa (Bos taurus, UniProt P00743); assay: Plasma anti-Xa activity by chromogenic assay after apixaban dosing; assay type: in vivo
bovine factor Xa, sequence (P00743 234-492 limits assumed): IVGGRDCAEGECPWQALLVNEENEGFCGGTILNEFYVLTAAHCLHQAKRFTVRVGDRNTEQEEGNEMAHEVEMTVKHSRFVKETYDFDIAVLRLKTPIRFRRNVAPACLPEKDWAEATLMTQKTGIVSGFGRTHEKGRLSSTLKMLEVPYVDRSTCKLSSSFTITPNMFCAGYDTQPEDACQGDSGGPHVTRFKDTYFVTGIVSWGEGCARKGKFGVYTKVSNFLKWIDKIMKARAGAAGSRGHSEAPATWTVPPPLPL
bovine factor Xa, sequence (P00743 41-180 partner limits assumed): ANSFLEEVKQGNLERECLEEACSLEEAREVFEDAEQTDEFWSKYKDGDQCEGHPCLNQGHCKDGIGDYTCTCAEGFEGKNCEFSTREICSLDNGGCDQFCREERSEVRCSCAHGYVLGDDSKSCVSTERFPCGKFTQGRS

[8] = multiple doses 10 mg twice daily, one of twelve subjects

Q: With `COc1ccc(-n2nc(C(N)=O)c3c2C(=O)N(c2ccc(N4CCCCC4=O)cc2)CC3)cc1` [apixaban] as the molecule, how does the CL renal ([1]; human, oral, 10 mg, Mean (SD), multiple doses 10 mg twice daily, day 9, n=12) read?
A: 20 mL/min

Q: What about the CL renal ([1]; human, po, 10 mg, Mean (SD), single 10 mg oral dose, day 1, n=12) of the same molecule?
A: 19.5 mL/min

Q: What about the Tmax ([1]; human, plasma, oral, 10 mg, Tmax, Median (min, max), multiple doses 10 mg twice daily, day 9, n=12) of the same molecule?
A: 3.5 h

Q: And the half-life ([1]; human, plasma, oral, 10 mg, t½, Mean (SD), multiple doses 10 mg twice daily, day 9, n=12)?
A: 10.8 h

Q: And the AUC(0-inf) ([1]; human, plasma, po, 10 mg)?
A: 2310 ng·h/mL

Q: What about the AUC(0-t) ([1]; human, plasma, po, 10 mg) of the same molecule?
A: 2270 ng·h/mL

Q: And the Cmax ([1]; human, plasma, po, 10 mg)?
A: 234 ng/mL

Q: And the “time at which steady-state conditions were achieved” value ([1]; multiple doses 10 mg twice daily)?
A: by the third day of multiple-dose administration

Q: What about the “t½, Mean (SD)” value ([1]; single 10 mg oral dose, day 1, n=12) of the same molecule?
A: 11.4 (3.6) hours

Q: And the CLR ([2]; Japanese and non-Asian subjects, ref previous studies)?
A: 0.49 to 1.07 L/h

Q: What about the oral bioavailability [2] of the same molecule?
A: ~ 50%

Q: And the “share of total clearance via the kidneys” value [2]?
A: 27%

Q: And the “mean elimination t½” value ([2]; healthy Western subjects)?
A: approximately 12 hours

Q: What about the “share of dose undergoing oxidative metabolism” value ([2]; oral administration) of the same molecule?
A: ~ 25%

Q: And the “time to Cmax after oral administration” value ([2]; oral administration)?
A: ~ 3 hours

Q: And the “time to Cmax” value ([2]; white and Japanese subjects)?
A: 2 to 4 h

Q: And the “enzyme mediating oxidative metabolism” value [3]?
A: primarily mediated via CYP3A4

Q: What about the “breast cancer resistance protein substrate” value [4] of the same molecule?
A: substrate

Q: And the P-glycoprotein substrate [5]?
A: substrate

Q: And the “severity of adverse events after multiple-dose administration” value ([6]; 10 mg twice daily)?
A: mild

Q: And the “overall safety and tolerability” value ([6]; healthy Chinese subjects, 10 mg single and twice-daily doses)?
A: safe and well tolerated

Q: And the “subjects with elevated alanine aminotransferase (ALT)” value [6, 8]?
A: 8%

Q: And the “subjects with microscopic hematuria” value [6, 8]?
A: 8%

Q: What about the “subjects with positive fecal blood” value [6, 8] of the same molecule?
A: 8%

Q: And the “adverse events after single dose” value ([6]; single-dose apixaban 10 mg)?
A: No adverse events

Q: And the “changes in vital signs, physical examinations, or ECGs” value ([6]; whole study)?
A: No clinically significant changes

Q: What about the “deaths, serious adverse events, discontinuations, bleeding-related adverse events” value ([6]; whole study, 10 mg single and twice-daily doses, n=12) of the same molecule?
A: no bleeding-related adverse events reported; also recorded: no deaths, other serious adverse events, adverse events leading to discontinuation, or clinically significant bleeding-related adverse events

Q: What about the “maximum anti-Xa activity, mean (SD)” value ([7]; day 9, at 3 hours (peak apixaban concentration), 10 mg twice daily, low-molecular-weight heparin units) of the same molecule?
A: 5.57 (SD, 1.54) IU/mL

Q: What about the “minimum anti-Xa activity, mean (SD)” value ([7]; day 9, at 12 hours (trough apixaban concentration), 10 mg twice daily, low-molecular-weight heparin units) of the same molecule?
A: 1.94 (SD, 0.54) IU/mL

Q: And the “relationship between anti-Xa activity and plasma apixaban concentration” value ([7]; single and multiple doses)?
A: appears to be linear; also recorded: direct linear relationship

— publication PMC3861362 (Clinical Pharmacology : Advances and Applications, 2013)
